Laboratory results taken from ChEMBL document CHEMBL1833946, “Synthesis of β-functionalized temoporfin derivatives for an application in photodynamic therapy” (Bioorg Med Chem Lett, 2011).
The source made the active and inactive calls. The calls are words filed in the database; no cut-off is given here.

Columns and labels:
[1] = tested on: HT-29; assay: Phototoxicity against human HT29 cells irradiated with 652 nm diode laser at the rate of 50 J/cm'2 at 2 uM after 24 hrs by XTT assay in presence of 10% heat-inactivated fetal calf serum; format: functional, cell-based
Method in brief: (§1)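 HT-29 cells seeded at 2 × 10⁴ cells/well. Loaded 24 h with 2 or 10 μM sensitizer (final; from 2 mM DMSO stock kept dark at 4 °C) in phenol-red-free RPMI 1640 plus 10% FCS. Irradiated at room temperature with a 652 nm diode laser, 100 mW/cm², 50 J/cm². Viability read by XTT absorbance.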

[2] = tested on: HT-29; assay: Phototoxicity against human HT29 cells irradiated with 652 nm diode laser at the rate of 50 J/cm'2 at 10 uM after 24 hrs by XTT assay in presence of 10% heat-inactivated fetal calf serum; format: functional, cell-based; method in brief: as §1
[3] = tested on: HT-29; assay: Cytotoxicity against human HT29 cells under dark condition at 2 uM after 24 hrs by XTT assay in presence of 10% heat-inactivated fetal calf serum; format: functional, cell-based
Method in brief: (§2)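 HT-29 human colon adenocarcinoma cells seeded at 2 × 10⁴ cells/well. Incubated 24 h with 2 or 10 μM sensitizer (final, diluted from 2 mM DMSO stock) in phenol-red-free RPMI 1640 with 10% FCS. Cells kept without irradiation for dark toxicity. Viability measured by XTT absorbance.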

[4] = tested on: HT-29; assay: Cytotoxicity against human HT29 cells under dark condition at 10 uM after 24 hrs by XTT assay in presence of 10% heat-inactivated fetal calf serum; format: functional, cell-based; method in brief: as §2
[5] = Chemical stability of the compound; format: physicochemical

| Stability [5] | SMILES | Activity [1] | Activity [2] | Activity [3] | Activity [4] |
| --- | --- | --- | --- | --- | --- |
| Stable | CCCCCCC1(O)c2nc(c(-c3cccc(O)c3)c3ccc([nH]3)c(-c3cccc(O)c3)c3nc(c(-c4cccc(O)c4)c4ccc([nH]4)c2-c2cccc(O)c2)C=C3)C1(O)CCCCCC (stereo not given) | Active | Active | inactive | inactive |
| Stable | Oc1cccc(-c2c3nc(c(-c4cccc(O)c4)c4ccc([nH]4)c(-c4cccc(O)c4)c4nc(c(-c5cccc(O)c5)c5ccc2[nH]5)C(O)(c2cc(C(F)(F)F)cc(C(F)(F)F)c2)C4(O)c2cc(C(F)(F)F)cc(C(F)(F)F)c2)C=C3)c1 (stereo not given) | inactive | Active | inactive | inactive |
| Stable | Oc1cccc(-c2c3nc(c(-c4cccc(O)c4)c4ccc([nH]4)c(-c4cccc(O)c4)c4nc(c(-c5cccc(O)c5)c5ccc2[nH]5)C(O)(C(F)(F)F)C4(O)C(F)(F)F)C=C3)c1 (stereo not given) | Active | Active | inactive | inactive |
